Measured values published in ChEMBL document CHEMBL2040734, “Benzothiazoles: search for anticancer agents” (2012).

Legend:
Assay type in all cases: functional
[1] = system: RXF 393; test: Cytotoxicity against human RXF393 cells assessed as cell growth at 10 uM after 48 hrs by sulforhodamine B assay; settings: RXF 393, 48 h, read-out: Activity
[2] = system: NCI-H460; test: Cytotoxicity against human NCI-H460 cells assessed as cell growth at 10 uM after 48 hrs by sulforhodamine B assay; settings: NCI-H460, 48 h, read-out: Activity
[3] = system: M14; test: Cytotoxicity against human M14 cells assessed as cell growth at 0.01 uM after 48 hrs by sulforhodamine B assay; settings: M14, 48 h, read-out: Activity
[4] = system: MDA-MB-435; test: Cytotoxicity against human MDA-MB-435 cells assessed as cell growth at 100 uM after 48 hrs by sulforhodamine B assay; settings: MDA-MB-435, 48 h, read-out: Activity
[5] = system: IGROV-1; test: Growth inhibition of human IGROV1 cells after 48 hrs by sulforhodamine B assay; settings: IGROV-1, 48 h
Procedure, shortened: (§1)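 Adherent NCI-60 lines were grown in RPMI 1640 with 5% FBS and 2 mM L-glutamine, plated at 5000–40,000 cells/well and preincubated 24 h. They were then exposed to five concentrations (0.01–100 µM, from a DMSO stock) for 48 h at 37 °C, 5% CO2. Cells were fixed with cold TCA (10% final, 60 min, 4 °C) and stained with 0.4% SRB. Dye was solubilized in 10 mM Tris base and A515 read. GI50 was derived from time-zero, control and treated absorbances.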

[6] = system: NCI-H522; test: Cytotoxicity against human NCI-H522 cells assessed as cell growth at 0.1 uM after 48 hrs by sulforhodamine B assay; settings: NCI-H522, 48 h, read-out: Activity
[7] = system: CCRF-CEM; test: Cytotoxicity against human CCRF-CEM cells assessed as cell growth at 1 uM after 48 hrs by sulforhodamine B assay; settings: read-out: Activity
Procedure, shortened: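 CCRF-CEM suspension leukemia cells in RPMI 1640 with 5% FBS and 2 mM L-glutamine, plated 24 h before dosing. Five concentrations (0.01–100 µM) were applied from a DMSO stock for 48 h at 37 °C. Settled cells were fixed with 80% TCA (final 16%) and stained with SRB, with read-out at 515 nm. Percent growth was derived from time-zero and control absorbances.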

[8] = system: SK-MEL-5; test: Cytotoxicity against human SK-MEL-5 cells assessed as cell growth at 100 uM after 48 hrs by sulforhodamine B assay; settings: SK-MEL-5, 48 h, read-out: Activity
[9] = system: SF-295; test: Cytotoxicity against human SF295 cells assessed as cell growth at 100 uM after 48 hrs by sulforhodamine B assay; settings: SF-295, 48 h, read-out: Activity
[10] = system: NCI-H522; test: Cytotoxicity against human NCI-H522 cells assessed as cell growth at 100 uM after 48 hrs by sulforhodamine B assay; settings: NCI-H522, 48 h, read-out: Activity
[11] = system: SK-MEL-5; test: Growth inhibition of human SK-MEL-5 cells after 48 hrs by sulforhodamine B assay; settings: SK-MEL-5, 48 h; procedure, shortened: as §1
[12] = system: U-251; test: Cytotoxicity against human U251 cells assessed as cell growth at 1 uM after 48 hrs by sulforhodamine B assay; settings: U-251, 48 h, read-out: Activity
[13] = Cytotoxicity against human Hs 578T cells assessed as cell growth at 10 '-5 M after 48 hrs by sulforhodamine B assay; settings: read-out: Activity
Procedure, shortened: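 Primary one-dose screen across the NCI 60-line panel at 10 µM. Cells were grown in RPMI 1640 with 5% FBS and 2 mM L-glutamine and held 24 h before drug. Drug was diluted from a DMSO concentrate. Exposure was 48 h at 37 °C, 5% CO2. Cells were fixed with TCA and stained with SRB, with absorbance read at 515 nm. Percent growth was calculated against time-zero and untreated control.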

[14] = system: HOP-62; test: Cytotoxicity against human HOP62 cells assessed as cell growth at 1 uM after 48 hrs by sulforhodamine B assay; settings: HOP-62, 48 h, read-out: Activity
Procedure, shortened: (§2)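 Five-dose NCI panel run at 0.01, 0.1, 1, 10 and 100 µM. Cells were in RPMI 1640 with 5% FBS and 2 mM L-glutamine, seeded at 5000–40,000 cells/well and pre-incubated 24 h. Drug was diluted from a DMSO stock into medium with 50 µg/ml gentamicin. Exposure was 48 h at 37 °C, 5% CO2. Cells were fixed with cold TCA and stained with 0.4% SRB, read at 515 nm. Percent growth came from time-zero, control and test absorbances.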

[15] = system: SK-OV-3; test: Cytotoxicity against human SKOV3 cells assessed as cell growth at 0.01 uM after 48 hrs by sulforhodamine B assay; settings: SK-OV-3, 48 h, read-out: Activity
[16] = system: NCI/ADR-RES; test: Cytotoxicity against human NCI/ADR-RES cells assessed as cell growth at 10 uM after 48 hrs by sulforhodamine B assay; settings: read-out: Activity
[17] = Cytotoxicity against human Hs 578T cells assessed as cell growth at 0.1 uM after 48 hrs by sulforhodamine B assay; settings: read-out: Activity; procedure, shortened: as §2
[18] = system: HCC 2998; test: Cytotoxicity against human HCC2998 cells assessed as cell growth at 0.01 uM after 48 hrs by sulforhodamine B assay; settings: HCC 2998, 48 h, read-out: Activity; procedure, shortened: as §2
[19] = system: SN12C; test: Cytotoxicity against human SN12C cells assessed as cell growth at 10 '-5 M after 48 hrs by sulforhodamine B assay; settings: read-out: Activity
[20] = system: 786-0; test: Cytotoxicity against human 786-0 cells assessed as cell growth at 1 uM after 48 hrs by sulforhodamine B assay; settings: 786-0, 48 h, read-out: Activity
Procedure, shortened: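 NCI-60 five-dose screen. Cells were grown in RPMI 1640 with 5% FBS and 2 mM L-glutamine and preincubated 24 h. Compound (DMSO stock) was tested at 0.01, 0.1, 1, 10 and 100 µM for 48 h at 37 °C. Cells were fixed in situ with cold TCA (final 10%) and stained with 0.4% SRB. A515 was read, and percent growth was calculated against time-zero and control plates.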

[21] = system: BT-549; test: Growth inhibition of human BT549 cells after 48 hrs by sulforhodamine B assay; settings: BT-549, 48 h
Procedure, shortened: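 Cells were in RPMI 1640 with 5% FBS and pre-incubated 24 h. Read-out was TCA fixation, SRB staining and absorbance at 515 nm. GI50 was the concentration where [(Ti−Tz)/(C−Tz)]×100 = 50, taken from log concentration vs % growth curves. It is given as ">" the top concentration when not reached.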

[22] = system: T47D; test: Growth inhibition of human T47D cells after 48 hrs by sulforhodamine B assay; procedure, shortened: as §1
[23] = system: SK-MEL-28; test: Cytotoxicity against human SK-MEL-28 cells assessed as cell growth at 0.1 uM after 48 hrs by sulforhodamine B assay; settings: SK-MEL-28, 48 h, read-out: Activity
[24] = system: UACC-62; test: Cytotoxicity against human UACC62 cells assessed as cell growth at 10 '-5 M after 48 hrs by sulforhodamine B assay; settings: UACC-62, 48 h, read-out: Activity
[25] = system: HCT-15; test: Cytotoxicity against human HCT15 cells assessed as cell growth at 1 uM after 48 hrs by sulforhodamine B assay; settings: HCT-15, 48 h, read-out: Activity; procedure, shortened: as §2

| SMILES | growth at 10 µM [1] | growth at 10 µM [2] | growth at 0.01 µM [3] | growth at 100 µM [4] | GI50 [5] | LC50 (50% net cell kill) [5] | TGI [5] | growth at 0.1 µM [6] | growth at 1 µM [7] | growth at 100 µM [8] | growth at 100 µM [9] | growth at 100 µM [10] | LC50 [11] | TGI [11] | growth at 1 µM [12] | growth at 10 µM [13] | growth at 1 µM [14] | growth at 0.01 µM [15] | growth at 10 µM [16] | growth at 0.1 µM [17] | other results |
| --- | --- | --- | --- | --- | --- | --- | --- | --- | --- | --- | --- | --- | --- | --- | --- | --- | --- | --- | --- | --- | --- |
| Cc1ccc2nc(Nc3c(C)cccc3C)sc2c1 | 27% | 22% | 106% | -10% | 4.16 µM | > 100 µM | > 100 µM | 85% | 72% | 60% | 14% | 34% | > 100 µM | > 100 µM | 80% | 54.1% | 66% | 101% | 22% | 97% | growth at 0.01 µM [18]: 97%; growth at 10 µM [19]: 50%; growth at 1 µM [20]: 81%; TGI [21]: > 100 µM; CC50 ([21]; read-out: LC50 (the source's name)): > 100 µM; GI50 [22]: 54.8 µM; LC50 (concentration giving 50% net cell kill) [22]: > 100 µM; TGI [22]: > 100 µM; growth at 0.1 µM [23]: 92%; growth at 10 µM [24]: 35.7%; growth at 1 µM [25]: 48% |
| Clc1cccc(Cl)c1Nc1nc2cccc(Cl)c2s1 | -73% | -75% | 103% | -67% | 1.12 µM | 8.96 µM | 3.17 µM | 86% | 62% | -76% | -51% | -49% | 4.93 µM | 2.22 µM | 68% | -11.4% | 67% | 101% | -72% | 81% | GI50 [11]: 1 µM; growth at 0.01 µM [18]: 92%; growth at 10 µM [19]: -71.5%; growth at 1 µM [20]: 52%; GI50 [21]: 1.5 µM; TGI [21]: 3.01 µM; GI50 [22]: 0.841 µM; LC50 (concentration giving 50% net cell kill) [22]: 5.08 µM; TGI [22]: 2.18 µM; growth at 0.1 µM [23]: 94%; growth at 10 µM [24]: -62.9%; growth at 1 µM [25]: 59% |
